# Assay results from ChEMBL document CHEMBL1152304, “Alteration of the bis-tetrahydrofuran core stereochemistries in asimicin can affect the cytotoxicity” (J Med Chem, 2008).
# Tests used:
# MC-38 [1] = experiment: Cytotoxicity against mouse Colon 38 cells at 60 ug by disk diffusion assay; assay type: functional
# Procedure, shortened: (§1)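 15 µL of sample dried overnight on 6.5 mm filter disk. Disk placed near edge of 60 mm dish of cells plated in soft agar, incubated 7-10 days. Zone of inhibition measured from disk edge to start of normal-sized colony formation, disk diameter taken as 200 units. Overly toxic samples diluted 1:4 or 1:10 and retested.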
# L1210 [2] = experiment: Cytotoxicity against mouse L1210 cells at 3.75 ug by disk diffusion assay; assay type: functional; procedure, shortened: as §1
# [3] = Cytotoxicity against human H125M cells at 15 ug by disk diffusion assay; assay type: functional; procedure, shortened: as §1
# L1210 [4] = experiment: Cytotoxicity against mouse L1210 cells at 0.94 ug by disk diffusion assay; assay type: functional; procedure, shortened: as §1
# L1210 [5] = experiment: Cytotoxicity against mouse L1210 cells at 60 ug by disk diffusion assay; assay type: functional; procedure, shortened: as §1
# [6] = Cytotoxicity against human CFU-GM cells at 3.75 ug by disk diffusion assay; assay type: functional; procedure, shortened: as §1
# [7] = Cytotoxicity against human CFU-GM cells at 0.94 ug by disk diffusion assay; assay type: functional; procedure, shortened: as §1
# L1210 [8] = experiment: Cytotoxicity against mouse L1210 cells at 15 ug by disk diffusion assay; assay type: functional; procedure, shortened: as §1
# MC-38 [9] = experiment: Cytotoxicity against mouse Colon 38 cells at 15 ug by disk diffusion assay; assay type: functional; procedure, shortened: as §1
# [10] = Inhibition of bovine heart mitochondrial complex1 activity; design: species or system Bos taurus
# Procedure, shortened: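 Bovine heart submitochondrial particles, 15 µg/mL, in 0.25 M sucrose, 1 mM MgCl2, 50 mM phosphate pH 7.5. Inhibitor added at various concentrations and equilibrated 5 min. Reaction started with 150 µM NADH and followed spectrophotometrically at 340 nm. IC50 derived.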
# HCT-116 [11] = experiment: Cytotoxicity against human HCT116 cells; assay type: functional, cell-based
# CCRF-CEM = experiment: Cytotoxicity against human CEM cells at 15 ug by disk diffusion assay; assay type: functional; procedure, shortened: as §1
# MC-38 [12] = experiment: Cytotoxicity against mouse Colon 38 cells at 3.75 ug by disk diffusion assay; assay type: functional; procedure, shortened: as §1
# [13] = Cytotoxicity against human CFU-GM cells at 60 ug by disk diffusion assay; assay type: functional; procedure, shortened: as §1
# MC-38 [14] = experiment: Cytotoxicity against mouse Colon 38 cells at 0.94 ug by disk diffusion assay; assay type: functional; procedure, shortened: as §1
# HCT-116 [15] = experiment: Cytotoxicity against human HCT116 cells at 15 ug by disk diffusion assay; assay type: functional; procedure, shortened: as §1
# [16] = Cytotoxicity against human CFU-GM cells at 15 ug by disk diffusion assay; assay type: functional; procedure, shortened: as §1
# [17] = Cytotoxicity against human H125M cells at 60 ug by disk diffusion assay; assay type: functional; procedure, shortened: as §1
smiles,measurement,setting,value
CCCCCCCCCC[C@@H](O)[C@H]1CC[C@@H]([C@@H]2CC[C@H]([C@H](O)CCCCCCCCCC[C@@H](O)CC3=C[C@H](C)OC3=O)O2)O1,inhibition zone (IZ),MC-38 [1],800 Zone units
same,inhibition zone (IZ),L1210 [2],150 Zone units
same,inhibition zone (IZ),[3],350 Zone units
same,inhibition zone (IZ),L1210 [4],150 Zone units
same,inhibition zone (IZ),L1210 [5],450 Zone units
same,inhibition zone (IZ),[6],500 Zone units
same,inhibition zone (IZ),[7],450 Zone units
same,inhibition zone (IZ),L1210 [8],100 Zone units
same,inhibition zone (IZ),MC-38 [9],800 Zone units
same,IC50,[10],7.5 nM
same,IC50,HCT-116 [11],18 nM
same,inhibition zone (IZ),CCRF-CEM,0 Zone units
same,inhibition zone (IZ),MC-38 [12],750 Zone units
same,inhibition zone (IZ),[13],650 Zone units
same,inhibition zone (IZ),MC-38 [14],550 Zone units
same,inhibition zone (IZ),HCT-116 [15],500 Zone units
same,inhibition zone (IZ),[16],300 Zone units
CCCCCCC[C@H](O)CC[C@H](O)[C@H]1CC[C@H]([C@H]2CC[C@H]([C@@H](O)CCCCCCCCCC[C@@H](O)CC3=C[C@H](C)OC3=O)O2)O1,inhibition zone (IZ),MC-38 [1],>1000 Zone units
same,inhibition zone (IZ),L1210 [2],400 Zone units
same,inhibition zone (IZ),[3],550 Zone units
same,inhibition zone (IZ),L1210 [4],100 Zone units
same,inhibition zone (IZ),L1210 [5],600 Zone units
same,inhibition zone (IZ),[6],450 Zone units
same,inhibition zone (IZ),[7],450 Zone units
same,inhibition zone (IZ),L1210 [8],300 Zone units
same,inhibition zone (IZ),MC-38 [9],900 Zone units
same,inhibition zone (IZ),CCRF-CEM,150 Zone units
same,inhibition zone (IZ),MC-38 [12],850 Zone units
same,inhibition zone (IZ),[13],750 Zone units
same,inhibition zone (IZ),MC-38 [14],750 Zone units
same,inhibition zone (IZ),HCT-116 [15],600 Zone units
same,inhibition zone (IZ),[16],300 Zone units
CCCCCCCCCC[C@H](O)[C@H]1CC[C@@H]([C@@H]2CC[C@H]([C@@H](O)CCCCCCCCCC[C@@H](O)CC3=C[C@H](C)OC3=O)O2)O1,inhibition zone (IZ),MC-38 [1],800 Zone units
same,inhibition zone (IZ),L1210 [2],250 Zone units
same,inhibition zone (IZ),[3],400 Zone units
same,inhibition zone (IZ),L1210 [4],100 Zone units
same,inhibition zone (IZ),L1210 [5],650 Zone units
same,inhibition zone (IZ),[6],600 Zone units
same,inhibition zone (IZ),[7],550 Zone units
same,inhibition zone (IZ),L1210 [8],200 Zone units
same,inhibition zone (IZ),MC-38 [9],900 Zone units
same,IC50,[10],5 nM
same,IC50,HCT-116 [11],0.69 nM
same,inhibition zone (IZ),CCRF-CEM,0 Zone units
same,inhibition zone (IZ),MC-38 [12],800 Zone units
same,inhibition zone (IZ),[13],700 Zone units
same,inhibition zone (IZ),MC-38 [14],700 Zone units
same,inhibition zone (IZ),HCT-116 [15],550 Zone units
same,inhibition zone (IZ),[16],250 Zone units
CCCCCCC[C@H](O)CC[C@H](O)[C@H]1CC[C@H]([C@H]2CC[C@H]([C@H](O)CCCCCCCCCC[C@@H](O)CC3=C[C@H](C)OC3=O)O2)O1,inhibition zone (IZ),MC-38 [1],900 Zone units
same,inhibition zone (IZ),L1210 [2],350 Zone units
same,inhibition zone (IZ),[3],100 Zone units
same,inhibition zone (IZ),L1210 [4],150 Zone units
same,inhibition zone (IZ),L1210 [5],700 Zone units
same,inhibition zone (IZ),[6],550 Zone units
same,inhibition zone (IZ),[7],500 Zone units
same,inhibition zone (IZ),L1210 [8],250 Zone units
same,inhibition zone (IZ),MC-38 [9],950 Zone units
same,inhibition zone (IZ),CCRF-CEM,0 Zone units
same,inhibition zone (IZ),MC-38 [12],750 Zone units
same,inhibition zone (IZ),[13],700 Zone units
same,inhibition zone (IZ),MC-38 [14],600 Zone units
same,inhibition zone (IZ),HCT-116 [15],600 Zone units
same,inhibition zone (IZ),[16],400 Zone units
CCCCCCCCCC[C@H](O)[C@H]1CC[C@H]([C@H]2CC[C@H]([C@@H](O)CCCCCCCCCC[C@@H](O)CC3=C[C@H](C)OC3=O)O2)O1,inhibition zone (IZ),MC-38 [1],800 Zone units
same,inhibition zone (IZ),L1210 [2],400 Zone units
same,inhibition zone (IZ),[3],450 Zone units
same,inhibition zone (IZ),L1210 [4],100 Zone units
same,inhibition zone (IZ),L1210 [5],800 Zone units
same,inhibition zone (IZ),L1210 [8],150 Zone units
same,inhibition zone (IZ),MC-38 [9],800 Zone units
same,IC50,[10],9 nM
same,IC50,HCT-116 [11],0.45 nM
same,inhibition zone (IZ),CCRF-CEM,150 Zone units
same,inhibition zone (IZ),MC-38 [12],800 Zone units
same,inhibition zone (IZ),MC-38 [14],700 Zone units
same,inhibition zone (IZ),HCT-116 [15],600 Zone units
CCCCCCCCCC[C@@H](O)[C@@H]1CC[C@@H]([C@@H]2CC[C@@H]([C@H](O)CCCCCCCCCC(O)CC3=CC(C)OC3=O)O2)O1 (stereo partly specified) [BULLATACIN],inhibition zone (IZ),[17],400 Zone units
same,inhibition zone (IZ),MC-38 [1],1000 Zone units
same,inhibition zone (IZ),L1210 [2],250 Zone units
same,inhibition zone (IZ),L1210 [4],150 Zone units
same,inhibition zone (IZ),L1210 [5],550 Zone units
same,inhibition zone (IZ),[6],450 Zone units
same,inhibition zone (IZ),[7],450 Zone units
same,inhibition zone (IZ),L1210 [8],200 Zone units
same,inhibition zone (IZ),MC-38 [9],850 Zone units
same,IC50,[10],2.5 nM
same,IC50,HCT-116 [11],1.4 nM
same,inhibition zone (IZ),CCRF-CEM,100 Zone units
same,inhibition zone (IZ),MC-38 [12],800 Zone units
same,inhibition zone (IZ),[13],700 Zone units
same,inhibition zone (IZ),MC-38 [14],650 Zone units
same,inhibition zone (IZ),HCT-116 [15],650 Zone units
same,inhibition zone (IZ),[16],550 Zone units
CCCCCCCCCC[C@@H](O)[C@H]1CC[C@@H]([C@H]2CC[C@H]([C@H](O)CCC[C@H](O)CCCCCCCC3=C[C@H](C)OC3=O)O2)O1 [TRILOBIN],inhibition zone (IZ),MC-38 [1],950 Zone units
same,inhibition zone (IZ),L1210 [2],200 Zone units
same,inhibition zone (IZ),[3],350 Zone units
same,inhibition zone (IZ),L1210 [4],100 Zone units
same,inhibition zone (IZ),L1210 [5],850 Zone units
same,inhibition zone (IZ),[6],500 Zone units
same,inhibition zone (IZ),[7],400 Zone units
same,inhibition zone (IZ),L1210 [8],200 Zone units
same,inhibition zone (IZ),MC-38 [9],800 Zone units
same,inhibition zone (IZ),CCRF-CEM,100 Zone units
same,inhibition zone (IZ),MC-38 [12],800 Zone units
same,inhibition zone (IZ),[13],550 Zone units
same,inhibition zone (IZ),MC-38 [14],600 Zone units
same,inhibition zone (IZ),HCT-116 [15],450 Zone units
same,inhibition zone (IZ),[16],350 Zone units
CCCCCCCCCC[C@H](O)[C@H]1CC[C@@H]([C@@H]2CC[C@H]([C@H](O)CCCCCCCCCC[C@@H](O)CC3=C[C@H](C)OC3=O)O2)O1 [rolliniastatin-1],inhibition zone (IZ),MC-38 [1],900 Zone units
same,inhibition zone (IZ),L1210 [2],250 Zone units
same,inhibition zone (IZ),[3],600 Zone units
same,inhibition zone (IZ),L1210 [4],100 Zone units
same,inhibition zone (IZ),L1210 [5],600 Zone units
same,inhibition zone (IZ),[6],400 Zone units
same,inhibition zone (IZ),[7],400 Zone units
same,inhibition zone (IZ),L1210 [8],200 Zone units
same,inhibition zone (IZ),MC-38 [9],1000 Zone units
same,IC50,[10],3 nM
same,IC50,HCT-116 [11],0.22 nM
same,inhibition zone (IZ),CCRF-CEM,0 Zone units
same,inhibition zone (IZ),MC-38 [12],800 Zone units
same,inhibition zone (IZ),[13],750 Zone units
same,inhibition zone (IZ),MC-38 [14],700 Zone units
same,inhibition zone (IZ),HCT-116 [15],600 Zone units
same,inhibition zone (IZ),[16],350 Zone units
